Tested on: HEK-293T
Assay: Multiplex assay against HEK293T;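 for Population Tubulin-Different-Phenotype (%): share of the cells with healthy nuclei that show this phenotype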
Assay type: toxicity, cell-based
Details: human
Procedure, shortened: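 Imaging took place on a CQ1 microscope at 37°C and 5% CO2 once compound had been added to live cells stained at seeding with Hoechst33342, BioTracker Green Microtubule Cytoskeleton Dye, MitoTracker Red and Annexin V Alexa Fluor 680. CellPathfinder machine-learning gating classed cells as Hoechst high-intensity objects or normal cells, classed normal cells as having healthy, pyknosed or fragmented nuclei, and classed pyknosed cells as mitotic or apoptotic. Tubulin, mitochondrial-mass and membrane-permeability phenotypes are per cents of the healthy-nucleus cells.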

[1] = 12 h, 1 µM, compound concentration 1 uM, replicate 1
[2] = 12 h, 1 µM, compound concentration 1 uM, replicate 2
[3] = 12 h, 10 µM, compound concentration 10 uM, replicate 1
[4] = 12 h, 10 µM, compound concentration 10 uM, replicate 2
[5] = 24 h, 1 µM, compound concentration 1 uM, replicate 1
[6] = 24 h, 1 µM, compound concentration 1 uM, replicate 2
[7] = 24 h, 10 µM, compound concentration 10 uM, replicate 1
[8] = 24 h, 10 µM, compound concentration 10 uM, replicate 2
[9] = 48 h, 1 µM, compound concentration 1 uM, replicate 1
[10] = 48 h, 1 µM, compound concentration 1 uM, replicate 2
[11] = 48 h, 10 µM, compound concentration 10 uM, replicate 1
[12] = 48 h, 10 µM, compound concentration 10 uM, replicate 2

N#Cc1cccc(C(=O)Nc2cc(-c3ccccc3)nn2-c2ccccc2)c1
Population Apoptotic (%) [1]: 48%
Population Healthy Nuclei (%) [1]: 41%
Population Hoechst High Intensity Objects (%) [1]: 13%
Population Membrane Permeable-Phenotype (%) [1]: 2%
Population Mitochondria Different-Phenotype (%) [1]: 85%
Population Mitotic Cells (%) [1]: 51%
Population Normal (%) [1]: 86%
Population Pyknosed Nuclei (%) [1]: 49%
Population Tubulin-Different-Phenotype (%) [1]: 64%
Total Cell Count [1]: 315
Population Apoptotic (%) [2]: 16%
Population Fragmented Nuclei (%) [2]: 8%
Population Healthy Nuclei (%) [2]: 42%
Population Hoechst High Intensity Objects (%) [2]: 6%
Population Membrane Permeable-Phenotype (%) [2]: 18%
Population Mitochondria Different-Phenotype (%) [2]: 23%
Population Mitotic Cells (%) [2]: 83%
Population Normal (%) [2]: 93%
Population Pyknosed Nuclei (%) [2]: 48%
Population Tubulin-Different-Phenotype (%) [2]: 45%
Total Cell Count [2]: 182
Population Apoptotic (%) [3]: 73%
Population Fragmented Nuclei (%) [3]: 8%
Population Healthy Nuclei (%) [3]: 33%
Population Hoechst High Intensity Objects (%) [3]: 14%
Population Membrane Permeable-Phenotype (%) [3]: 5%
Population Mitochondria Different-Phenotype (%) [3]: 97%
Population Mitotic Cells (%) [3]: 26%
Population Normal (%) [3]: 86%
Population Pyknosed Nuclei (%) [3]: 57%
Total Cell Count [3]: 300
Population Apoptotic (%) [4]: 45%
Population Fragmented Nuclei (%) [4]: 5%
Population Healthy Nuclei (%) [4]: 25%
Population Hoechst High Intensity Objects (%) [4]: 5%
Population Membrane Permeable-Phenotype (%) [4]: 14%
Population Mitochondria Different-Phenotype (%) [4]: 73%
Population Mitotic Cells (%) [4]: 54%
Population Normal (%) [4]: 94%
Population Pyknosed Nuclei (%) [4]: 68%
Population Tubulin-Different-Phenotype (%) [4]: 100%
Total Cell Count [4]: 174
Population Apoptotic (%) [5]: 45%
Population Fragmented Nuclei (%) [5]: 9%
Population Healthy Nuclei (%) [5]: 37%
Population Hoechst High Intensity Objects (%) [5]: 12%
Population Membrane Permeable-Phenotype (%) [5]: 4%
Population Mitochondria Different-Phenotype (%) [5]: 61%
Population Mitotic Cells (%) [5]: 54%
Population Normal (%) [5]: 87%
Population Pyknosed Nuclei (%) [5]: 53%
Population Tubulin-Different-Phenotype (%) [5]: 51%
Total Cell Count [5]: 328
Population Apoptotic (%) [6]: 12%
Population Fragmented Nuclei (%) [6]: 6%
Population Healthy Nuclei (%) [6]: 53%
Population Hoechst High Intensity Objects (%) [6]: 4%
Population Membrane Permeable-Phenotype (%) [6]: 14%
Population Mitochondria Different-Phenotype (%) [6]: 21%
Population Mitotic Cells (%) [6]: 88%
Population Normal (%) [6]: 95%
Population Pyknosed Nuclei (%) [6]: 39%
Population Tubulin-Different-Phenotype (%) [6]: 45%
Total Cell Count [6]: 200
Population Apoptotic (%) [7]: 65%
Population Fragmented Nuclei (%) [7]: 7%
Population Healthy Nuclei (%) [7]: 27%
Population Hoechst High Intensity Objects (%) [7]: 15%
Population Membrane Permeable-Phenotype (%) [7]: 4%
Population Mitochondria Different-Phenotype (%) [7]: 97%
Population Mitotic Cells (%) [7]: 34%
Population Normal (%) [7]: 84%
Population Pyknosed Nuclei (%) [7]: 65%
Population Tubulin-Different-Phenotype (%) [7]: 95%
Total Cell Count [7]: 309
Population Apoptotic (%) [8]: 67%
Population Fragmented Nuclei (%) [8]: 5%
Population Healthy Nuclei (%) [8]: 31%
Population Hoechst High Intensity Objects (%) [8]: 4%
Population Membrane Permeable-Phenotype (%) [8]: 8%
Population Mitochondria Different-Phenotype (%) [8]: 84%
Population Mitotic Cells (%) [8]: 33%
Population Normal (%) [8]: 95%
Population Pyknosed Nuclei (%) [8]: 62%
Population Tubulin-Different-Phenotype (%) [8]: 100%
Total Cell Count [8]: 167
Population Apoptotic (%) [9]: 46%
Population Fragmented Nuclei (%) [9]: 11%
Population Healthy Nuclei (%) [9]: 49%
Population Hoechst High Intensity Objects (%) [9]: 15%
Population Membrane Permeable-Phenotype (%) [9]: 4%
Population Mitochondria Different-Phenotype (%) [9]: 29%
Population Mitotic Cells (%) [9]: 53%
Population Normal (%) [9]: 84%
Population Pyknosed Nuclei (%) [9]: 38%
Population Tubulin-Different-Phenotype (%) [9]: 44%
Total Cell Count [9]: 415
Population Apoptotic (%) [10]: 19%
Population Fragmented Nuclei (%) [10]: 6%
Population Healthy Nuclei (%) [10]: 77%
Population Hoechst High Intensity Objects (%) [10]: 4%
Population Membrane Permeable-Phenotype (%) [10]: 15%
Population Mitochondria Different-Phenotype (%) [10]: 4%
Population Mitotic Cells (%) [10]: 80%
Population Normal (%) [10]: 95%
Population Pyknosed Nuclei (%) [10]: 16%
Population Tubulin-Different-Phenotype (%) [10]: 42%
Total Cell Count [10]: 356
Population Apoptotic (%) [11]: 53%
Population Fragmented Nuclei (%) [11]: 14%
Population Healthy Nuclei (%) [11]: 23%
Population Hoechst High Intensity Objects (%) [11]: 11%
Population Membrane Permeable-Phenotype (%) [11]: 5%
Population Mitochondria Different-Phenotype (%) [11]: 78%
Population Mitotic Cells (%) [11]: 46%
Population Normal (%) [11]: 88%
Population Pyknosed Nuclei (%) [11]: 62%
Population Tubulin-Different-Phenotype (%) [11]: 100%
Total Cell Count [11]: 332
Population Apoptotic (%) [12]: 63%
Population Fragmented Nuclei (%) [12]: 6%
Population Healthy Nuclei (%) [12]: 42%
Population Hoechst High Intensity Objects (%) [12]: 7%
Population Membrane Permeable-Phenotype (%) [12]: 17%
Population Mitochondria Different-Phenotype (%) [12]: 65%
Population Mitotic Cells (%) [12]: 36%
Population Normal (%) [12]: 92%
Population Pyknosed Nuclei (%) [12]: 50%
Population Tubulin-Different-Phenotype (%) [12]: 98%
Total Cell Count [12]: 204

Source: ChEMBL document CHEMBL4689842, “EUbOPEN Chemogenomics Library wave 1” (2021)
